Assay results from ChEMBL document CHEMBL1137710, “Synthesis and in vitro antitumor activity of new quinoxaline derivatives” (2009).

Key:
Assay type in all cases: functional
[1] = test system: NCI-H460; test: Growth inhibition of human NCI-H460 cells after 48 hrs by sulforhodamine B assay; conditions: NCI-H460, 48 h
Method in brief: (§1)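 NCI 60-human-tumor-cell-line panel, with compounds tested over a 5-log dose range. Values are taken from dose-response curves as log10 molar concentrations: GI50 is 50% net growth inhibition, TGI is total growth inhibition, and LC50 is 50% net cell death.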

[2] = test system: LOX IMVI; test: Growth inhibition of human LOXIMVI cells after 48 hrs by sulforhodamine B assay; method in brief: as §1
[3] = test system: HCT-15; test: Growth inhibition of human HCT15 cells after 48 hrs by sulforhodamine B assay; conditions: HCT-15, 48 h; method in brief: as §1
[4] = test system: IGROV-1; test: Growth inhibition of human IGROV1 cells after 48 hrs by sulforhodamine B assay; conditions: IGROV-1, 48 h; method in brief: as §1
[5] = test system: A498; test: Growth inhibition of human A498 cells after 48 hrs by sulforhodamine B assay; conditions: A498, 48 h; method in brief: as §1
[6] = test system: PC-3; test: Growth inhibition of human PC3 cells after 48 hrs by sulforhodamine B assay; conditions: PC-3, 48 h; method in brief: as §1
[7] = test system: MCF7; test: Anticancer activity against human MCF7 cells assessed as cell growth at 100 uM after 48 hrs by sulforhodamine B assay; conditions: MCF7, 48 h, read-out: Activity
[8] = test system: ACHN; test: Growth inhibition of human ACHN cells after 48 hrs by sulforhodamine B assay
[9] = test system: KM12; test: Growth inhibition of human KM12 cells after 48 hrs by sulforhodamine B assay; conditions: KM12, 48 h; method in brief: as §1
[10] = test system: SK-MEL-28; test: Growth inhibition of human SK-MEL-28 cells after 48 hrs by sulforhodamine B assay; conditions: SK-MEL-28, 48 h; method in brief: as §1
[11] = test system: NCI-H460; test: Anticancer activity against human NCI-H460 cells assessed as cell growth at 100 uM after 48 hrs by sulforhodamine B assay; conditions: NCI-H460, 48 h, read-out: Activity
[12] = test system: MOLT-4; test: Growth inhibition of human MOLT4 cells after 48 hrs by sulforhodamine B assay; conditions: MOLT-4, 48 h; method in brief: as §1
[13] = test system: SN12C; test: Growth inhibition of human SN12C cells after 48 hrs by sulforhodamine B assay
Method in brief: (§2)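 Run in the NCI 60-human-tumour-cell-line panel, tested over a 5-log dose range. Dose–response curves gave three values per cell line, each as a log10 molar concentration: GI50 (50% inhibition of net cell growth), TGI (total inhibition of net growth) and LC50 (50% net cell death). The mean graph midpoint is the arithmetic mean over all lines, with insensitive lines entered at the highest concentration tested.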

[14] = test system: SF-268; test: Anticancer activity against human SF268 cells assessed as cell growth at 100 uM after 48 hrs by sulforhodamine B assay; conditions: SF-268, 48 h, read-out: Activity
[15] = test system: UACC-62; test: Growth inhibition of human UACC62 cells after 48 hrs by sulforhodamine B assay; conditions: UACC-62, 48 h; method in brief: as §2
[16] = test system: SR; test: Growth inhibition of human SR cells after 48 hrs by sulforhodamine B assay; method in brief: as §2
[17] = test system: SK-MEL-5; test: Growth inhibition of human SK-MEL-5 cells after 48 hrs by sulforhodamine B assay; conditions: SK-MEL-5, 48 h; method in brief: as §1
[18] = test system: RXF 393; test: Growth inhibition of human RXF393 cells after 48 hrs by sulforhodamine B assay; conditions: RXF 393, 48 h; method in brief: as §1
[19] = test system: SF-539; test: Growth inhibition of human SF539 cells after 48 hrs by sulforhodamine B assay; conditions: SF-539, 48 h; method in brief: as §1
[20] = Growth inhibition of human Hs 578T cells after 48 hrs by sulforhodamine B assay; method in brief: as §1
[21] = test system: DU-145; test: Growth inhibition of human DU145 cells after 48 hrs by sulforhodamine B assay; conditions: DU-145, 48 h; method in brief: as §1
[22] = test system: BT-549; test: Growth inhibition of human BT549 cells after 48 hrs by sulforhodamine B assay; conditions: BT-549, 48 h; method in brief: as §1
[23] = test system: CCRF-CEM; test: Growth inhibition of human CCRF-CEM cells after 48 hrs by sulforhodamine B assay; method in brief: as §1
[24] = test system: SK-MEL-2; test: Growth inhibition of human SK-MEL-2 cells after 48 hrs by sulforhodamine B assay; conditions: SK-MEL-2, 48 h; method in brief: as §1
[25] = test system: SF-268; test: Growth inhibition of human SF268 cells after 48 hrs by sulforhodamine B assay; conditions: SF-268, 48 h; method in brief: as §1
[26] = test system: Malme-3M; test: Growth inhibition of human MALME-3M cells after 48 hrs by sulforhodamine B assay; method in brief: as §1
[27] = test system: EKVX; test: Growth inhibition of human EKVX cells after 48 hrs by sulforhodamine B assay; method in brief: as §1
[28] = test system: MCF7; test: Growth inhibition of human MCF7 cells after 48 hrs by sulforhodamine B assay; conditions: MCF7, 48 h; method in brief: as §1
[29] = test system: HOP-92; test: Growth inhibition of human HOP92 cells after 48 hrs by sulforhodamine B assay; conditions: HOP-92, 48 h; method in brief: as §1
[30] = read-out: pLC50 (the source's name) (converted)

## COc1ccc(Oc2nc3cc(N)cc(N)c3nc2-c2ccccc2)cc1
[1]
  GI50: 30.9 µM
  LC50 (50% net cell kill): > 100 µM
[1]; read-out: pTGI (converted)
  TGI: > 100 µM
[2]
  GI50: 34.7 µM
  LC50: > 100 µM
[2]; read-out: pTGI (converted)
  TGI: > 100 µM
[3]
  GI50: 52.5 µM
  LC50: > 100 µM
[3]; read-out: pTGI (converted)
  TGI: > 100 µM
[4]
  GI50: 25.1 µM
[4]; [30]
  CC50: > 100 µM
[4]; read-out: pTGI (converted)
  TGI: > 100 µM
[5]
  GI50: 49 µM
[5]; [30]
  CC50: > 100 µM
[5]; read-out: pTGI (converted)
  TGI: > 100 µM
[6]
  GI50: 15.1 µM
[6]; [30]
  CC50: > 100 µM
[6]; read-out: pTGI (converted)
  TGI: > 100 µM
[7]
  growth at 100 µM: -89%
[8]
  GI50: 36.3 µM
[8]; [30]
  CC50: > 100 µM
[8]; read-out: pTGI (converted)
  TGI: > 100 µM
[9]
  GI50: 37.2 µM
  LC50 (50% net cell kill): > 100 µM
[9]; read-out: pTGI (converted)
  TGI: > 100 µM
[10]
  GI50: 19.5 µM
[10]; [30]
  CC50: > 100 µM
[10]; read-out: pTGI (converted)
  TGI: 49 µM
[11]
  growth at 100 µM: -48%
[12]
  GI50: 5.37 µM
  LC50: > 100 µM
[12]; read-out: pTGI (converted)
  TGI: 93.3 µM
[13]
  GI50: 50.1 µM
[13]; [30]
  CC50: > 100 µM
[13]; read-out: pTGI (converted)
  TGI: > 100 µM
[14]
  growth at 100 µM: -56%
[15]
  GI50: 63.1 µM
[15]; [30]
  CC50: > 100 µM
[15]; read-out: pTGI (converted)
  TGI: > 100 µM
[16]
  GI50: 18.6 µM
  LC50 (concentration giving 50% net cell death): > 100 µM
[16]; read-out: pTGI (converted)
  TGI: > 100 µM
[17]
  GI50: 44.7 µM
[17]; [30]
  CC50: > 100 µM
[17]; read-out: pTGI (converted)
  TGI: > 100 µM
[18]
  GI50: 20 µM
[18]; [30]
  CC50: > 100 µM
[18]; read-out: pTGI (converted)
  TGI: 74.1 µM
[19]
  GI50: 23.4 µM
  LC50: > 100 µM
[19]; read-out: pTGI (converted)
  TGI: 61.7 µM
[20]
  GI50: 24.5 µM
[20]; [30]
  CC50: > 100 µM
[20]; read-out: pTGI (converted)
  TGI: > 100 µM
[21]
  GI50: 69.2 µM
[21]; [30]
  CC50: > 100 µM
[21]; read-out: pTGI (converted)
  TGI: > 100 µM
[22]
  GI50: 32.4 µM
[22]; [30]
  CC50: > 100 µM
[22]; read-out: pTGI (converted)
  TGI: > 100 µM
[23]
  GI50: 2.95 µM
  LC50: > 100 µM
[23]; read-out: pTGI (converted)
  TGI: 12.6 µM
[24]
  GI50: 25.1 µM
[24]; [30]
  CC50: > 100 µM
[24]; read-out: pTGI (converted)
  TGI: 87.1 µM
[25]
  GI50: 20.9 µM
  LC50: > 100 µM
[25]; read-out: pTGI (converted)
  TGI: > 100 µM
[26]
  GI50: 51.3 µM
[26]; [30]
  CC50: > 100 µM
[26]; read-out: pTGI (converted)
  TGI: > 100 µM
[27]
  GI50: 24.5 µM
  LC50 (50% net cell kill): > 100 µM
[27]; read-out: pTGI (converted)
  TGI: 63.1 µM
[28]
  GI50: 47.9 µM
[28]; [30]
  CC50: > 100 µM
[28]; read-out: pTGI (converted)
  TGI: > 100 µM
[29]
  LC50 (50% net cell death): 77.6 µM
[29]; read-out: pTGI (converted)
  TGI: 8.13 µM
